Rows were chosen to be rich in hits. Some 2.9% of all compounds tested hit in one or more screens of this group.
UBC13 polyUb – human UBC13 polyubiquitination inhibition. P61088. UBC13 polyubiquitin chain formation, TR-FRET. inhibition, % at 20 µM. actives 0.47% (n = 330,000). AID 485273; in the data active = inhibition above about 45%, passing the limit was not always enough
MEKK3 PB1 HTS – raises or lowers MEK5 binding to the human MEKK3 PB1 domain; Q99759; bead-based flow cytometry, Alexa488-MEK5 binding to MEKK3; actives lie on both sides; 0 = blocked by unlabeled MEK5, 100 = vehicle; binding response (% of control), % at 10 µM; actives 1.4% (n = 290,000);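 active = binding response more than 3 SD above or below the average of its plate-row segment, actives on both sides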;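 note: Alexa488 bead fluorescence after subtracting the streptavidin-only scavenger bead signal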
Target sequence (Q99759 whole entry, looked up, the tested form may be a part): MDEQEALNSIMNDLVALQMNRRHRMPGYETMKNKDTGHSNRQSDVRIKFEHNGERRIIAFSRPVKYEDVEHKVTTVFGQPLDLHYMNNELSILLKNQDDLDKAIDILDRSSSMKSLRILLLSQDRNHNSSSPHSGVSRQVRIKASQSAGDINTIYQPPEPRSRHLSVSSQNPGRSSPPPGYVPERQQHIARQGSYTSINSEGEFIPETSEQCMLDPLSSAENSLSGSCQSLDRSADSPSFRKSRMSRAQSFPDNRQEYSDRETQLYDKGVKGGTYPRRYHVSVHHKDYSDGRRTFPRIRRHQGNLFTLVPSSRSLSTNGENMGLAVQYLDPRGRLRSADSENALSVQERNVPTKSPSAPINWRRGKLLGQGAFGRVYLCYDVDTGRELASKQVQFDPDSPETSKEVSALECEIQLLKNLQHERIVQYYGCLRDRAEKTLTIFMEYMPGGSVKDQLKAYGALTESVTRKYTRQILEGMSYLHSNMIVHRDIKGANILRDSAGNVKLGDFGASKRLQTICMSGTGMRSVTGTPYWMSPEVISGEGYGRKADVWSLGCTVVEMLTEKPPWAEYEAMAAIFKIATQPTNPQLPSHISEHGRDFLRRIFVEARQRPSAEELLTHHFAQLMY
MEKK2mut PB1 HTS – signal of MEK5 binding to mutant human MEKK2 PB1 domain; actives 0.35% (n = 290,000); AID 1530; percent response, % at 10 µM; bead flow cytometry, Alexa488-MEK5 binding to MEKK2 mutant; in the data active = percent response above about 24%, passing the limit was not always enough
MEKK2wt PB1 HTS – raises or lowers MEK5 binding to wildtype human MEKK2 PB1 domain | Q9Y2U5 | bead flow cytometry, Alexa488-MEK5 binding to MEKK2 WT; actives lie on both sides | binding response (% of control), % at 10 µM | actives 1.1% (n = 290,000) | AID 1531; in the data active = binding response below about 67% or above about 130%
Apaf-1 inh – human Apaf-1 inhibition. O14727. inhibition, % at 20 µM. reconstituted apoptosome caspase-3 activity, DEVD-Rh110 fluorescence. actives 0.71% (n = 330,000). AID 489030; active = inhibition of at least 40% at 20 µM;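 note: plate controls were DMSO wells for no effect and DEVD-CHO caspase inhibitor wells for full effect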
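Material: reconstituted apoptosome with Apaf-1, cytochrome c, caspase-9, procaspase-3, dATP; medium: pH 7.5 Hepes buffer with CHAPS, BSA, DTT; also added: cytochrome c and DEVD-Rh110 substrate; timing: 30 min plus 50 min, RT; signal: Rh110 fluorescence intensity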
Apaf-1 inh conf – confirmation of Apaf-1 inhibitors; inhibition, % at 20 µM; AID 504614; shares compounds with Apaf-1 inh; actives 25% (n = 1,800); reconstituted apoptosome, caspase-3 DEVD-Rh110 fluorescence;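 active = mean inhibition of at least 40% at 20 µM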;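 note: plate controls were DMSO wells for no effect and DEVD-CHO caspase inhibitor control wells for full effect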
Rh110 quench – interferes with Rh110 fluorescence, flagging false Apaf-1 inhibitors. shares compounds with Apaf-1 inh. Rh110 fluorescence interference, quenched caspase reaction. activation (fluorescence interference), % at 20 µM. 1,800 tested, under 10 active. AID 504615;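 active = signal rise of 40% or more at 20 µM, treated as a fluorescence artifact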
Apaf1 inh interf – Apaf-1 inhibitor counter-screen fluorescence artifact; shares compounds with Apaf-1 inh; fluorescence interference counterscreen, Apaf-1 assay format; IC50, µM; 460 tested, under 10 active; AID 588538; call rule not given here
Active calls of the source: *.

CCCN(CC(=O)Nc1ccccc1C)C(=O)C1CCCN(C(=O)c2ccc(Cl)cc2)C1 (centres undefined) was read as UBC13 polyUb 36, Apaf-1 inh 48*, Apaf-1 inh conf 32 and Rh110 quench -4.
Screening Cn1nnc(NC(=S)NC(=O)c2cccc3c(Cl)cccc23)n1 returned UBC13 polyUb 2, MEKK3 PB1 HTS 99, MEKK2mut PB1 HTS 1, MEKK2wt PB1 HTS 101 and Apaf-1 inh 1.
`C/C=N/NC(=O)CCNC(=O)c1ccccc1` gave UBC13 polyUb 2, MEKK3 PB1 HTS 104, MEKK2mut PB1 HTS 2, MEKK2wt PB1 HTS 103 and Apaf-1 inh -8.
`O=C(COc1ccccc1)N1CCN=C1SCc1ccc(F)cc1` gave UBC13 polyUb 15, MEKK3 PB1 HTS 98, MEKK2mut PB1 HTS -5, MEKK2wt PB1 HTS 95, Apaf-1 inh 56*, Apaf-1 inh conf 5 and Rh110 quench -27.
Cc1cc(OC(=O)c2ccccc2)n(CCC#N)n1 was read as UBC13 polyUb 6, MEKK3 PB1 HTS 99, MEKK2mut PB1 HTS 1, MEKK2wt PB1 HTS 97, Apaf-1 inh 43*, Apaf-1 inh conf 11 and Rh110 quench -3.
COc1ccc(NCc2cc3cc(OC)ccc3[nH]c2=O)cc1 was read as UBC13 polyUb -34, MEKK3 PB1 HTS 98, MEKK2mut PB1 HTS -1, MEKK2wt PB1 HTS 96, Apaf-1 inh 47*, Apaf-1 inh conf 62*, Rh110 quench 6 and Apaf1 inh interf >100.
For Cc1ccc2c(c1)c1ccc3c(c1n2C)C(=O)C=CC3=O the results were UBC13 polyUb -25, MEKK3 PB1 HTS 89, MEKK2mut PB1 HTS -18, MEKK2wt PB1 HTS 95, Apaf-1 inh 57*, Apaf-1 inh conf 40*, Rh110 quench 2 and Apaf1 inh interf >100.
COc1ccc(CN=Cc2[nH]c3ccc(Br)c(Cl)c3c2O)cc1 was read as UBC13 polyUb -71, Apaf-1 inh 45*, Apaf-1 inh conf 41*, Rh110 quench -1 and Apaf1 inh interf >100.
Cc1ccc(C(=O)NNC(=O)CCCN2C(=O)/C(=C/c3ccccc3Cl)SC2=S)cc1 was read as UBC13 polyUb 25, MEKK3 PB1 HTS 114, MEKK2mut PB1 HTS -1, MEKK2wt PB1 HTS 96 and Apaf-1 inh 17.
Screening COCCn1c(N)c(C#N)c2nc3ccccc3nc21 returned UBC13 polyUb -3, MEKK3 PB1 HTS 92, MEKK2mut PB1 HTS 0, MEKK2wt PB1 HTS 98, Apaf-1 inh 52*, Apaf-1 inh conf 15 and Rh110 quench 5.
For COc1cccc2sc3cc(C#CC4(O)CCCCC4)ccc3c(=O)c12 the results were UBC13 polyUb inconclusive, Apaf-1 inh 40*, Apaf-1 inh conf 27 and Rh110 quench 3.
OCC1(CC2CCCCO2)CCN(Cc2cccc(O)c2)CC1 (centres undefined) was read as UBC13 polyUb -14, MEKK3 PB1 HTS 102, MEKK2mut PB1 HTS 2, MEKK2wt PB1 HTS 103 and Apaf-1 inh -6.
`O=C(Nc1ccccc1)Nc1ccc(O)c2ccccc12` gave UBC13 polyUb -9, Apaf-1 inh 44*, Apaf-1 inh conf 28 and Rh110 quench 2.
For CCC(C)Sc1ccc(-c2nc3ccc(C)cn3c2NC2CCCCC2)cc1 (centres undefined) the results were UBC13 polyUb 29, Apaf-1 inh 41*, Apaf-1 inh conf 8 and Rh110 quench 7.
Screening COc1ccc(OCC(O)Cn2c(=N)n(Cc3ccccc3)c3ccccc32)cc1 (centres undefined) returned UBC13 polyUb 19, MEKK3 PB1 HTS 95, MEKK2mut PB1 HTS 5, MEKK2wt PB1 HTS 122 and Apaf-1 inh 27.
CC(C)(C)CNc1cc(N2CCCC2)ccc1[N+](=O)[O-] was read as UBC13 polyUb -28, MEKK3 PB1 HTS 102, MEKK2mut PB1 HTS 0, MEKK2wt PB1 HTS 100 and Apaf-1 inh 20.
CC(C)(C)OC(=O)N1CCC(NC(=O)c2nc[nH]c2C(=O)NC2CCN(C(=O)OC(C)(C)C)CC2)CC1 was read as UBC13 polyUb 8 and Apaf-1 inh 19.
For O=C(O)c1ccc(S(=O)(=O)/N=C2\C=C(Nc3ccccc3F)C(=O)c3ccccc32)cc1 the results were UBC13 polyUb -168, MEKK3 PB1 HTS 100, MEKK2mut PB1 HTS 0, MEKK2wt PB1 HTS 95, Apaf-1 inh 96*, Apaf-1 inh conf 98*, Rh110 quench -4 and Apaf1 inh interf >100.
Screening Cc1ccc(N=C2NC(=O)S/C2=C\c2ccco2)cc1 returned UBC13 polyUb -8, MEKK3 PB1 HTS 100, MEKK2mut PB1 HTS 1, MEKK2wt PB1 HTS 100 and Apaf-1 inh -8.
For COc1ccc(-c2noc(CCC(=O)NC3CCN(Cc4ccccc4)CC3)n2)cc1 the results were UBC13 polyUb 9, MEKK3 PB1 HTS 108, MEKK2mut PB1 HTS 5, MEKK2wt PB1 HTS 118 and Apaf-1 inh 12.
`CCN(c1ccccc1)S(=O)(=O)c1ccc(Cl)c(NC(=O)Nc2ccc(Cl)cc2C#N)c1` gave UBC13 polyUb -9, MEKK3 PB1 HTS 101, MEKK2mut PB1 HTS 1, MEKK2wt PB1 HTS 99, Apaf-1 inh 40*, Apaf-1 inh conf 44*, Rh110 quench -4 and Apaf1 inh interf >100.
`COc1cccc2c(N/N=C/c3ccccc3)cc(C)nc12` gave UBC13 polyUb -3, MEKK3 PB1 HTS 100, MEKK2mut PB1 HTS -3, MEKK2wt PB1 HTS 102 and Apaf-1 inh 11.
Screening CCOC(=O)CCC(NC(=O)CCCCCCCCC(=O)NC(CCC(=O)OCC)C(=O)OCC)C(=O)OCC (centres undefined) returned UBC13 polyUb 3, MEKK3 PB1 HTS 107, MEKK2mut PB1 HTS 1, MEKK2wt PB1 HTS 110 and Apaf-1 inh 5.
For Cc1cc(/C=N/n2cnnc2)c(C)n1-c1ccc(OCc2ccc(Cl)cc2Cl)cc1 the results were UBC13 polyUb 5, MEKK3 PB1 HTS 114, MEKK2mut PB1 HTS 4, MEKK2wt PB1 HTS 108, Apaf-1 inh 46*, Apaf-1 inh conf 28 and Rh110 quench 6.
For COc1ccc(OC)c(NC(=O)COC(=O)CCc2ccc(S(=O)(=O)N3CCOCC3)cc2)c1 the results were UBC13 polyUb 0 and Apaf-1 inh 5.
Screening COc1cc(C)ccc1S(=O)(=O)n1nc(C)cc1C returned UBC13 polyUb 5, MEKK3 PB1 HTS 101, MEKK2mut PB1 HTS 3, MEKK2wt PB1 HTS 99 and Apaf-1 inh 0.

Source: PubChem
